ChEMBL document CHEMBL1124464, “Peripherally acting enkephalin analogues. 2. Polar tri- and tetrapeptides” (1989)

Key:
Format in all cases: functional
[1] = species on record: Cavia porcellus; experiment: Inhibition of electrically induced contractions on the guinea pig ileum; conditions: read-out: ED50 (the source's name)
Procedure, shortened: (§1)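 Guinea pig ileum contractions evoked by coaxial stimulation at 0.1 Hz, 0.5-ms pulses, supramaximal voltage, recorded isometrically; dose-response curves built with 15-min washout between doses.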

[2] = system: Mus musculus; experiment: Antinociceptive activity of subcutaneously administered compound in acetic acid (AA) induced writhing mice; conditions: sc
Procedure, shortened: (§2)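 Male TFW mice, groups of five to six, given drug subcutaneously (10 mL kg-1), then ip acetic acid 0.6% at 25 mL kg-1. Writhes counted for 5 min beginning 15 min after acetic acid. ED50 = dose reducing writhes 50% versus vehicle, by linear regression.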

[3] = system: Mus musculus; experiment: Antinociceptive activity of subcutaneously administered compound in phenyl-p-benzoquinone induced writhing mice; conditions: Mus musculus, sc; read-out: ED50
Procedure, shortened: (§3)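 Groups of five to six female CD1 mice given drug subcutaneously (10 mL kg-1) 30 min before ip phenyl-p-benzoquinone 2.5 mg kg-1. Writhes (abdominal constrictions/hind-limb extensions) counted over 2.5 min from 10 min post-PBQ. ED50, the dose giving 50% fewer writhes than vehicle, from linear regression.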

[4] = system: Mus musculus; experiment: Antinociceptive activity of perorally administered compound (20 mg) in phenyl-p-benzoquinone induced writhing mice
Procedure, shortened: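 Female CD1 mice (Charles River), groups of five to six, dosed orally by blunt intragastric needle (10 mL kg-1) 30 min before ip PBQ at 2.5 mg kg-1. Abdominal constrictions/hind-limb extensions were counted over 2.5 min starting 10 min after PBQ. ED50 is the dose halving writhes versus vehicle, estimated by linear regression.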

[5] = system: Rodentia sp.; experiment: Antinociceptive activity in the hot plate test (central activity) in rodents, when compound administered subcutaneously at 10 mg
Procedure, shortened: (§4)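 Male CFLP mice, groups of five to six, placed on a copper surface held at 55 °C; latency to paw licking/shaking or jumping recorded, 30-s cut-off. Drug given subcutaneously at 10 mL kg-1. ED50 = dose doubling response latency versus vehicle, by parallel-line probit analysis.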

[6] = species on record: Mus musculus; experiment: Dose ratio in the presence and absence of the peripheral opioid antagonist in N-methyl-nalorphine in AA writhing mice
Procedure, shortened: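 Acetic acid (0.6%, ip) writhing in male TFW mice; N-methylnalorphine 11.5 mg kg-1 ip 20 min before subcutaneous agonist. Writhes counted 5 min from 15 min post-irritant. Dose ratio taken as the shift between parallel regression lines with and without antagonist.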

[7] = system: Mus musculus; experiment: Antinociceptive activity of perorally administered compound in phenyl-p-benzoquinone induced writhing mice; conditions: po
Procedure, shortened: (§5)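 Female CD1 mice, groups of five to six, dosed orally by blunt intragastric needle (10 mL kg-1) 30 min before ip phenyl-p-benzoquinone 2.5 mg kg-1. Abdominal constrictions/hind-limb extensions counted over 2.5 min starting 10 min after PBQ. ED50 = dose halving writhes versus vehicle, by linear regression.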

[8] = system: Rodentia sp.; experiment: Antinociceptive activity in the hot plate test (central activity) in rodents, when compound administered subcutaneously at; conditions: sc
Procedure, shortened: (§6)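 Male CFLP mice (Hacking and Churchill), groups of five to six, dosed sc at 10 mL kg-1 and placed on a copper surface held at 55 °C. Signs of discomfort (paw licking/shaking, jumping) were scored, with a 30-s cut-off. ED50 is the dose doubling response latency versus vehicle, estimated by parallel-line probit analysis.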

[9] = system: Mus musculus; experiment: Antinociceptive activity of subcutaneously administered compound (30 mg) in acetic acid (AA) induced writhing mice; procedure, shortened: as §2
[10] = system: Mus musculus; experiment: (§7) Antinociceptive activity of subcutaneously administered compound (1 mg) in phenyl-p-benzoquinone induced writhing mice
Procedure, shortened: (§8)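 Female CD1 mice (Charles River), groups of five to six, given vehicle or drug sc (10 mL kg-1) 30 min before ip phenyl-p-benzoquinone at 2.5 mg kg-1 (10 mL kg-1). Writhes were counted for 2.5 min from 10 min post-irritant. ED50, the dose giving a 50% reduction in writhes relative to vehicle, was obtained by linear regression.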

[11] = system: Mus musculus; experiment: (§9) Antinociceptive activity of subcutaneously administered compound (10 mg) in phenyl-p-benzoquinone induced writhing mice; procedure, shortened: as §8
[12] = system: Mus musculus; experiment: Antinociceptive activity of subcutaneously administered compound (100 mg) in acetic acid (AA) induced writhing mice; procedure, shortened: as §2
[13] = system: Rodentia sp.; experiment: Antinociceptive activity in the hot plate test (central activity) in rodents, when compound administered subcutaneously at 100 mg; procedure, shortened: as §4
[14] = system: Mus musculus; experiment: as §7; procedure, shortened: as §3; remark: listed apart in the source
[15] = system: Mus musculus; experiment: as §9; procedure, shortened: as §3; remark: listed apart in the source
[16] = system: Mus musculus; experiment: Antinociceptive activity of perorally administered compound (50 mg) in phenyl-p-benzoquinone induced writhing mice; procedure, shortened: as §5
[17] = system: Mus musculus; experiment: (§10) Antinociceptive activity in the hot plate test (central activity) in rodents, when compound administered subcutaneously at 50 mg; procedure, shortened: as §6
[18] = system: Cavia porcellus; experiment: Inhibition of electrically induced contractions on the guinea pig ileum at […] after dosing.; procedure, shortened: as §1
[19] = system: Rodentia sp.; experiment: as §10; procedure, shortened: as §4
[20] = system: Rodentia sp.; experiment: Antinociceptive activity in the hot plate test (central activity) in rodents, when compound administered subcutaneously at 20 mg; procedure, shortened: as §4
[21] = system: Mus musculus; experiment: Antinociceptive activity of subcutaneously administered compound (20 mg) in acetic acid (AA) induced writhing mice; procedure, shortened: as §2
[22] = system: Mus musculus; experiment: Antinociceptive activity of subcutaneously administered compound (3 mg) in acetic acid (AA) induced writhing mice; procedure, shortened: as §2
[23] = system: Mus musculus; experiment: Antinociceptive activity of subcutaneously administered compound (10) in phenyl-p-benzoquinone induced writhing mice; procedure, shortened: as §3

Row | Structure (SMILES) | EC50 [1] | ED50 [2] | ED50 [3] | Inhibition [4] | Ratio [6] | further results
1 | CC(=O)O.CCN(CCc1ccc(Br)cc1)C(=O)CNC(=O)[C@@H](CCCN=C(N)N)NC(=O)[C@H](Cc1ccc(O)cc1)N=C(N)N | 216 nM | 0.35 mg/kg | 3.4 mg/kg | 15% | 1.5 | Inhibition [5]: 0%
2 | CC(=O)O.CCN(CCc1ccccc1F)C(=O)CNC(=O)[C@@H](CCCN=C(N)N)NC(=O)[C@H](Cc1ccc(O)cc1)N=C(N)N | 24.6 nM | 0.17 mg/kg | 0.9 mg/kg |  | 9.8 | ED50 [7]: ~50 mg/kg; ED50 [8]: 22.2 mg/kg
3 | CC(=O)O.CCN(CCc1ccc(S(N)(=O)=O)cc1)C(=O)CNC(=O)[C@@H](CCCN=C(N)N)NC(=O)[C@H](Cc1ccc(O)cc1)N=C(N)N | 4900 nM |  |  |  |  | Inhibition [9]: 0%
4 | CC(=O)O.CCN(CCc1ccc2ccccc2c1)C(=O)CNC(=O)[C@@H](CCCN=C(N)N)NC(=O)[C@H](Cc1ccc(O)cc1)N=C(N)N |  |  |  | 0% |  | Inhibition [10]: 11%
5 | CC(=O)O.CCN(CCc1ccccc1C(F)(F)F)C(=O)CNC(=O)[C@@H](CCCN=C(N)N)NC(=O)[C@H](Cc1ccc(O)cc1)N=C(N)N | 28.4 nM |  |  | 0% |  | Inhibition [11]: 40%
6 | CC(=O)O.CCN(CCc1ccc(Br)cc1)C(=O)CNC(=O)[C@@H](CCCN=C(N)N)NC(=O)[C@@H](N)Cc1ccc(O)cc1 | < 100 nM |  |  | 0% |  | Inhibition [12]: 0%; Inhibition [13]: 0%; Inhibition [14]: 10%
7 | CC(=O)O.CCN(Cc1ccc([N+](=O)[O-])cc1)C(=O)CNC(=O)[C@@H](CCCN=C(N)N)NC(=O)[C@@H](N)Cc1ccc(O)cc1 | 9.7 nM | 0.02 mg/kg |  |  | 2.8 | Inhibition [15]: 0%; Inhibition [16]: 0%; Inhibition [17]: 0%
8 | CC(=O)O.CCN(CCc1ccc(S(N)(=O)=O)cc1)C(=O)CNC(=O)[C@@H](CCCN=C(N)N)NC(=O)[C@@H](N)Cc1ccc(O)cc1 | 11000 nM |  |  |  |  | Inhibition [12]: 0%
9 | CC(=O)O.CCN(CCNC(=O)[C@@H](CCCN=C(N)N)NC(=O)[C@@H](N)Cc1ccc(O)cc1)CCc1ccc([N+](=O)[O-])cc1 |  |  |  |  |  | Inhibition [18]: 25%
10 | CC(=O)O.CCN(Cc1ccccc1[N+](=O)[O-])C(=O)CNC(=O)[C@@H](CCCN=C(N)N)NC(=O)[C@@H](N)Cc1ccc(O)cc1 | 522 nM | 6.1 mg/kg | 60.3 mg/kg |  | 2.8 | Inhibition [19]: 0%
11 | CC(=O)O.CCN(CCc1ccccc1F)C(=O)CNC(=O)[C@@H](CCCN=C(N)N)NC(=O)[C@@H](N)Cc1ccc(O)cc1 | 22 nM | 0.3 mg/kg | 13.7 mg/kg |  | 13.3 | Inhibition [16]: 0%; Inhibition [5]: 0%
12 | CC(=O)O.CCN(Cc1ccc(F)cc1)C(=O)CNC(=O)[C@@H](CCCN=C(N)N)NC(=O)[C@@H](N)Cc1ccc(O)cc1 | 63.8 nM | 0.09 mg/kg | 10.4 mg/kg |  | 3.9 | Inhibition [20]: 0%
13 | CC(=O)O.CCN(CCc1ccc([N+](=O)[O-])cc1)C(=O)CNC(=O)[C@@H](CCCN=C(N)N)NC(=O)[C@@H](N)Cc1ccc(O)cc1 | 48.6 nM | 3.1 mg/kg | 17.5 mg/kg |  | 4.5 | ED50 [7]: 43.5 mg/kg; Inhibition [13]: 0%
14 | CC(=O)O.CCN(CCCc1ccc([N+](=O)[O-])cc1)C(=O)CNC(=O)[C@@H](CCCN=C(N)N)NC(=O)[C@@H](N)Cc1ccc(O)cc1 | 1800 nM |  |  |  |  | Inhibition [9]: 0%
15 | CC(=O)O.CCN(CCc1ccc(Cl)c(Cl)c1)C(=O)CNC(=O)[C@@H](CCCN=C(N)N)NC(=O)[C@@H](N)Cc1ccc(O)cc1 | 12.5 nM |  | 4.7 mg/kg | 0% | 0.5 | Inhibition [21]: 0%; Inhibition [13]: ~100%
16 | CC(=O)O.CCN(CCc1ccccc1[N+](=O)[O-])C(=O)CNC(=O)[C@@H](CCCN=C(N)N)NC(=O)[C@@H](N)Cc1ccc(O)cc1 | 118 nM | 2.7 mg/kg | 31 mg/kg |  | 6.4 | Inhibition [16]: 0%; Inhibition [20]: 0%
17 | CC(=O)O.CCN(CCc1ccncc1)C(=O)CNC(=O)[C@@H](CCCN=C(N)N)NC(=O)[C@@H](N)Cc1ccc(O)cc1 | 569 nM |  |  |  |  | Inhibition [22]: 0%
18 | CC(=O)O.CCN(Cc1ccc(-c2ccccc2)cc1)C(=O)CNC(=O)[C@@H](CCCN=C(N)N)NC(=O)[C@@H](N)Cc1ccc(O)cc1 |  |  |  | 0% |  | Inhibition [14]: 13%
19 | CC(=O)O.CCN(CCc1ccco1)C(=O)CNC(=O)[C@@H](CCCN=C(N)N)NC(=O)[C@@H](N)Cc1ccc(O)cc1 |  |  |  | 0% |  | Inhibition [14]: 0%
20 | CC(=O)O.CCN(CCc1ccccc1C(F)(F)F)C(=O)CNC(=O)[C@@H](CCCN=C(N)N)NC(=O)[C@@H](N)Cc1ccc(O)cc1 | 72.1 nM |  |  | 0% |  | Inhibition [23]: 33%
